How the values were obtained:
C2C12 [1] = experiment: Increase in glucose uptake in mouse C2C12 cells incubated for 18 hrs using [3H]-2-deoxy-D-glucose by liquid scintillation counting relative to DMSO; type: functional; parameters: concentration or dose not given beside the values
Outline: (§1)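 Differentiated confluent C2C12 myotubes were held 18 h in DMEM with 2% horse serum containing compound (6.25–100 μM; 0.1% DMSO vehicle control). Cells were equilibrated 30 min at 37 °C in Krebs phosphate buffer pH 7.4 with 5 mM glucose, rinsed glucose-free, then given 10 μM 2-deoxy-D-glucose plus 1 μCi/mL [3H]-2-deoxyglucose for 10 min at 37 °C. Cells were lysed in 0.1 M NaOH and counted by scintillation.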

[2] = target: T1, Glucose-6-phosphatase catalytic subunit 1 (Rattus norvegicus, UniProt P43428); experiment: Inhibition of glucose-6-phosphatase enzymatic activity in rat […] cells using G6P substrate incubated for 18 hrs by colorimetric assay; type: cell-based
T1 sequence (P43428 whole entry): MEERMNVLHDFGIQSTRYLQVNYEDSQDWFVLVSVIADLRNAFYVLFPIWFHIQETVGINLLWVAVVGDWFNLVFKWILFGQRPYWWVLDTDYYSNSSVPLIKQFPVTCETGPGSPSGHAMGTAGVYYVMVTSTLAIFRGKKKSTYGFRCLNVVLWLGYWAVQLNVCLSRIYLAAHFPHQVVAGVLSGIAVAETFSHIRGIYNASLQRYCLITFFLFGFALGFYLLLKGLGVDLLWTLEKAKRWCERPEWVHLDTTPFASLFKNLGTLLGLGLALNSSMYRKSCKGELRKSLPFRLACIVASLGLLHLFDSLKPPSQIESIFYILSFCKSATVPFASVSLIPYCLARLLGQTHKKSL
Outline: (§2)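 H4IIE rat hepatoma cells at 90% confluence were treated 18 h with compound (1–100 μM; 0.1% DMSO control, 100 nM insulin reference). Cells were lysed in 15 mM phosphate buffer pH 6.5 with 0.05% Triton and 1.3 mM phenol, and lysate was incubated with 200 mM glucose-6-phosphate for 40 min at 37 °C. Glucose formed was read by glucose oxidase colorimetry at 505 nm and normalised to protein.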

C2C12 [3] = experiment: Increase in glucose uptake in mouse C2C12 cells incubated for 18 hrs using [3H]-2-deoxy-D-glucose by liquid scintillation counting; type: functional, cell-based; outline: as §1
[4] = target: T2, Glucose-6-phosphatase catalytic subunit 1 (Rattus norvegicus) (UniProt P43428); experiment: Inhibition of glucose-6-phosphatase enzymatic activity in rat […] cells at 50 uM using G6P substrate incubated for 18 hrs by colorimetric assay; type: cell-based; outline: as §2
T2 sequence (whole entry): T1 sequence (P43428 whole entry)

[5] = Mus musculus, C2C12, read-out: EC50

Structure (SMILES)	Efficacy (C2C12 [1])	IC50 [2]	EC50 (C2C12 [3]; [5])	inhibition [4]	EC50 (C2C12 [3]; c2c12)
O=C1C[C@H](O[C@@H]2O[C@H](CO)[C@@H](O)[C@H](O)[C@H]2O)CO1 [GOODYEROSIDE]	124%	391 µM	25.6 µM	19.6%	
COC(=O)C1=CO[C@@H](O[C@H]2O[C@H](CO)[C@@H](O)[C@H](O)[C@H]2O)[C@@H]2[C@H](C)O[C@@H](OC)C[C@H]12	120%		25.9 µM		
O=C(/C=C/c1ccc(O)c(O)c1)OC[C@H]1O[C@@H](O[C@@H]2COC(=O)C2)[C@H](O)[C@@H](O)[C@@H]1O		13.9 µM		44%	Not Active
COc1cc(-c2oc3cc(O)cc(O)c3c(=O)c2O[C@@H]2O[C@H](CO)[C@@H](O)[C@H](O)[C@H]2O)ccc1O	150%		18.5 µM		
O=c1c(O[C@@H]2O[C@H](CO)[C@H](O)[C@H](O)[C@H]2O)c(-c2ccc(O)c(O)c2)oc2cc(O)cc(O)c12 [HYPEROSIDE]	211%		60.5 µM		
O=C(/C=C/c1ccc(O)c(O)c1)OC[C@H]1O[C@@H](Oc2c(-c3ccc(O)cc3)oc3cc(O)cc(O)c3c2=O)[C@H](O)[C@@H](O)[C@@H]1O	188%		13.8 µM		

— ChEMBL document CHEMBL2069228, “Antidiabetic compounds from Sarracenia purpurea used traditionally by the Eeyou Istchee Cree First Nation” (J Nat Prod, 2012)
